In ChEMBL document CHEMBL1124099, “[1,2,4]Triazolo[4,3-a]quinoxalin-4-amines: a new class of A1 receptor selective adenosine antagonists” (J Med Chem, 1988) one finds Ratio and Ki data, which are given here for 15 compounds.

Where only a bound is given, the exact number is not on record here.

The target in assay [1] is Adenosine receptors; A1 & A2 (Rattus norvegicus) (UniProt P29276+P25099+P30543). Put plainly: Ratio of Ki at A2 and A1 receptors. Format: protein assay.
A further assay addresses Adenosine A2 receptor (Rattus norvegicus, UniProt P29276+P30543). In words: Binding affinity against Adenosine-2 receptor with [3H]-NECA in rat striatal membranes. Format: cell membranes. In outline:
(§1)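 Radioligand displacement on rat membranes: A1 used [3H]N6-cyclohexyladenosine ([3H]CHA) with whole-brain membranes, and A2 used [3H]NECA with striatal membranes. The procedure follows an earlier report. Each value is the mean of three or more independent experiments.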

For the next assay, the target named is T1, Adenosine receptor A1 (Rattus norvegicus, UniProt P25099).
T1 sequence (P25099 whole entry): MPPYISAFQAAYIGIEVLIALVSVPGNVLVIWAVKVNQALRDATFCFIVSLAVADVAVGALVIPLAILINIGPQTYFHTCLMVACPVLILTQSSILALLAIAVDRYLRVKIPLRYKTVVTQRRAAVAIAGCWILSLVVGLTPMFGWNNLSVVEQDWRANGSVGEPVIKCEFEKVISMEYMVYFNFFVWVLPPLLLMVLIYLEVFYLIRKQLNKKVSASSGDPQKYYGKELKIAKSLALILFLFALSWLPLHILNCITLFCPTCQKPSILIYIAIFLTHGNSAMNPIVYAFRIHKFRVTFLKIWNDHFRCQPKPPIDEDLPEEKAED
Put plainly: Binding affinity towards adenosine A1 receptor using [3H]N-cyclohexyladenosine in rat whole brain membranes. Format: cell membranes. The method in brief: as §1

One may read the Ki as a dissociation constant, usually derived from enzyme kinetics or from competition with a known ligand. Low values mean tighter binding, high ones weaker binding. For the compound `c1ccc2c(c1)nc(NC1CCCC1)c1nncn12`, in assay [1], the Ratio is 37. The figures for the inhibition constant Ki on Adenosine A2 receptor and on Adenosine receptor A1 were 6700 nM and 181 nM, respectively.
In the case of `CCc1nnc2c(NC3CC3)nc3ccccc3n12`, the Ratio in assay [1] amounted to 17.3. In addition, the inhibition constant Ki on Adenosine A2 receptor is 4500 nM; at Adenosine receptor A1, 260 nM.
In the same order, the values of `CCCc1nnc2c(NC3CCCC3)nc3ccccc3n12` are 47, 1830 nM and 39 nM.
Taken in the same sequence, the figures for `Cc1nnc2c(NC3CCCC3)nc3ccccc3n12` were 79, 2700 nM and 34 nM.
Consider `CCc1nnc2c(NC3CCCCC3)nc3ccccc3n12`, for which the Ratio in assay [1] worked out at 50. Further, the figures for the Ki on Adenosine A2 receptor and at Adenosine receptor A1 were 4000 nM and 80 nM, respectively.
In the same order, the values of `CCc1nnc2c(NC3CCCC3)nc3ccccc3n12` are 107, 3000 nM and 28 nM.
Taken in the same sequence, the figures for `CCCCc1nnc2c(NC3CCCC3)nc3ccccc3n12` were above 182, above 10000 nM and 55 nM.
Taken in the same sequence, the figures for `CCN(CC)c1nc2ccccc2n2cnnc12` were 2.1, 18800 nM and 8900 nM.
`FC(F)(F)c1nnc2c(NC3CCCC3)nc3ccccc3n12`: the Ratio in assay [1] was 138. Further, the inhibition constant (Ki) at Adenosine A2 receptor is 1010 nM; on Adenosine receptor A1, 7.3 nM.
As for `CCc1nnc2c(NC3CCC3)nc3ccccc3n12`, the Ratio in assay [1] is 29. The Ki at Adenosine A2 receptor is 1710 nM; at Adenosine receptor A1, 58 nM.
Consider `CC(C)Nc1nc2ccccc2n2cnnc12`, for which, in assay [1], the Ratio is 3. The Ki amounted to 7000 nM at Adenosine A2 receptor and 2300 nM on Adenosine receptor A1.
Taken in the same sequence, the figures for `CCc1nnc2c(NC(C)C)nc3ccccc3n12` were 17.5, 4200 nM and 240 nM.
Taken in the same sequence, the figures for `CCc1nnc2c(NCC(C)O)nc3ccccc3n12` (stereo not given) were 67, 22000 nM and 330 nM.
Taken in the same sequence, the figures for `CCc1nnc2c(Nc3ccccc3)nc3ccccc3n12` were 18.7, 11800 nM and 630 nM.
Consider `CCc1nnc2c(NC3CC4CCC3C4)nc3ccccc3n12` (stereo not given), for which the Ratio in assay [1] worked out at 139. Besides, the Ki on Adenosine A2 receptor came out at 6100 nM; on Adenosine receptor A1, 44 nM.
